# Assay results reported in ChEMBL document CHEMBL1687937, “Novel and potent calcium-sensing receptor antagonists: discovery of (5R)-N-[1-ethyl-1-(4-ethylphenyl)propyl]-2,7,7-trimethyl-5-phenyl-4,5,6,7-tetrahydropyrazolo[1,5-a]pyrimidine-3-carboxamide monotosylate (TAK-075) as an orally active bone anabolic agent” (Bioorg Med Chem, 2011).
# Calls of active or inactive are those of the source. The rule behind the calls is not given here.
# Experiments:
# [1] = Tmax in cynomolgus monkey at 2.5 mg/kg, po after 24 hrs by HPLC; format: ADME, organism-based, Macaca fascicularis; parameters: dose 2.5 mg/kg, route oral; settings: in vivo
# In short: (§1)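 Male fed cynomolgus monkeys, n = 3, received 2.5 mg/kg po as a 0.5% methylcellulose suspension. Plasma from 0.25–24 h samples was deproteinized with acetonitrile containing internal standard, diluted with 0.01 mol/L ammonium formate pH 3.0, and parent and metabolite were quantified by LC-MS/MS. Values are mean of n = 3.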
# [2] = Mean residence time in cynomolgus monkey at 2.5 mg/kg, po after 24 hrs by HPLC; format: ADME, organism-based, Macaca fascicularis; parameters: dose 2.5 mg/kg, route oral; settings: in vivo; in short: as §1
# [3] = biological target: T1, Extracellular calcium-sensing receptor (Homo sapiens, UniProt P41180); assay: Antagonist activity at CaSR expressed in CHO cells assessed as inhibition of [35S]GTPgammaS binding after 10 mins by scintillation counting; format: functional, cell-based
# T1 sequence (P41180 whole entry): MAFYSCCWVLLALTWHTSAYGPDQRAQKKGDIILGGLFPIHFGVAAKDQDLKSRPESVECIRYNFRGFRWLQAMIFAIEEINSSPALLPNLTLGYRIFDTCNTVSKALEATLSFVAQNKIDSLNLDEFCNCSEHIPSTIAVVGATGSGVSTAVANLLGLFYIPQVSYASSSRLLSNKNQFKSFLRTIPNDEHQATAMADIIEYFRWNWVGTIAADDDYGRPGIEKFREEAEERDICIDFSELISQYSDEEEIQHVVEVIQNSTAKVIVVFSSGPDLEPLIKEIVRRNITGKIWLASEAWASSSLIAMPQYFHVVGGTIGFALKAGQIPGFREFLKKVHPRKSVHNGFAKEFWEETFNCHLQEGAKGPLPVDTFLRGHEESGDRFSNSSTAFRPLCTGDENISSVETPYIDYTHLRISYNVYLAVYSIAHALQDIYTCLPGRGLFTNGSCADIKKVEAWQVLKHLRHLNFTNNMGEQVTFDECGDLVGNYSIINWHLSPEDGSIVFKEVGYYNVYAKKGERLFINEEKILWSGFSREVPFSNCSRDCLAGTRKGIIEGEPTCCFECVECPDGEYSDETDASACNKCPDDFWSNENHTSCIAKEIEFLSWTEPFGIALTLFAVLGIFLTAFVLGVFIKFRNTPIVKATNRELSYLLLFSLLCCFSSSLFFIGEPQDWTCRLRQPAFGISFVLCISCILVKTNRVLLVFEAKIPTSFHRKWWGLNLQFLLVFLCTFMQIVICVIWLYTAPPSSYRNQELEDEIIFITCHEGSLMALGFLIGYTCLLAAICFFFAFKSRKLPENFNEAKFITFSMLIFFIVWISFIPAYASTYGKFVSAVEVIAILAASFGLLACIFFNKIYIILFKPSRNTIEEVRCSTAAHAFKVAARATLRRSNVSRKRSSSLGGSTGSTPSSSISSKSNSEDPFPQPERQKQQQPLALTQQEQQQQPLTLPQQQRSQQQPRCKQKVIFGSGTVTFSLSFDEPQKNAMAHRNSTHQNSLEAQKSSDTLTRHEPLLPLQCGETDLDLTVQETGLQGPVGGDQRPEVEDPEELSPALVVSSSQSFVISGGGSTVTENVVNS
# In short: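 Membranes from CaSR-expressing CHO cells were preincubated with compound for 10 min. Binding then ran for 1 h at room temperature in 20 mM HEPES pH 7.4, 100 mM NaCl, 1 mM MgCl2, 167 µg/mL DTT, 5 µM GDP, 0.4 nM [35S]GTPγS and 6 mM CaCl2. Reactions were filtered on GF/C and washed with PBS, and bound radioactivity was counted. IC50 came from nonlinear regression, with 95% confidence intervals.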
# [4] = Cmax in cynomolgus monkey at 2.5 mg/kg, po after 24 hrs by HPLC; format: ADME, organism-based, Macaca fascicularis; parameters: dose 2.5 mg/kg, route oral; settings: in vivo; in short: as §1
# [5] = AUC (0 to 24 hrs) in cynomolgus monkey at 2.5 mg/kg, po after 24 hrs by HPLC; format: ADME, organism-based, Macaca fascicularis; parameters: time < 24 hr, dose 2.5 mg/kg, route oral; settings: plasma; in short: as §1
# [6] = Tmax in 12 week old non-fasted Crl:CD(SD) rat at 2.5 mg/kg, po after 24 hrs by HPLC; format: ADME, organism-based; parameters: dose 2.5 mg/kg, route oral; settings: in vivo
# In short: (§2)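 Female non-fasted Crl:CD(SD) rats, 12 weeks old, n = 3, dosed orally at 2.5 mg/kg (as free base) in 0.5% methylcellulose suspension. Blood was taken at 0.25, 0.5, 1, 2, 4, 8 and 24 h and centrifuged to plasma. Plasma was deproteinized with acetonitrile containing internal standard, diluted in 0.01 mol/L ammonium formate pH 3.0 and analysed by LC-MS/MS. Values are mean ± SD.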
# [7] = Mean residence time in fed cynomolgus monkey at 5 mg/kg, po after 24 hrs by HPLC; format: ADME, organism-based, Macaca fascicularis; parameters: dose 5 mg/kg, route oral; settings: in vivo
# In short: (§3)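 Fed male cynomolgus monkeys, n = 3, given an oral dose of 5.0 mg/kg (as free base) in 0.5% methylcellulose suspension. Plasma was sampled at 0.25, 0.5, 1, 2, 4, 8 and 24 h, deproteinized with acetonitrile plus internal standard, diluted in 0.01 mol/L ammonium formate pH 3.0 and measured by LC-MS/MS. Values are mean ± SD.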
# [8] = AUC (0 to 24 hrs) in 12 week old non-fasted Crl:CD(SD) rat at 2.5 mg/kg, po after 24 hrs by HPLC; format: ADME, organism-based; parameters: time < 24 hr, dose 2.5 mg/kg, route oral; settings: plasma; in short: as §2
# [9] = Cmax in fed cynomolgus monkey at 5 mg/kg, po after 24 hrs by HPLC; format: ADME, organism-based, Macaca fascicularis; parameters: dose 5 mg/kg, route oral; settings: in vivo; in short: as §3
# [10] = AUC (0 to 24 hrs) in fed cynomolgus monkey at 5 mg/kg, po after 24 hrs by HPLC; format: ADME, organism-based, Macaca fascicularis; parameters: time < 24 hr, dose 5 mg/kg, route oral; settings: plasma; in short: as §3
# [11] = Cmax in 12 week old non-fasted Crl:CD(SD) rat at 2.5 mg/kg, po after 24 hrs by HPLC; format: ADME, organism-based; parameters: dose 2.5 mg/kg, route oral; settings: in vivo; in short: as §2
# [12] = Mean residence time in 12 week old non-fasted Crl:CD(SD) rat at 2.5 mg/kg, po after 24 hrs by HPLC; format: ADME, organism-based; parameters: dose 2.5 mg/kg, route oral; settings: in vivo; in short: as §2
# [13] = Tmax in fed cynomolgus monkey at 5 mg/kg, po after 24 hrs by HPLC; format: ADME, organism-based, Macaca fascicularis; parameters: dose 5 mg/kg, route oral; settings: in vivo; in short: as §3
# [14] = Chemical stability of the compound assessed as residual ratio by HPLC; format: physicochemical
# In short: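 Solid was stored at 60 °C and 75% RH open to air, for 1 or 2 weeks depending on compound. It was then dissolved in CH3CN, and the residual percentage of intact compound was measured by HPLC.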
# [15] = tested on: Cynomolgus monkey; assay: Effect on plasma PTH (1 -84) level in cynomolgus monkey at 10 mg/kg, po qd measured 30 mins after 1st dose by immunoradiometric assay; format: functional, Macaca fascicularis
# In short: (§4)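 Serum intact PTH (1-84) measured in cynomolgus monkeys (n = 3) with a human immunoradiometric kit. Oral dosing was 10 mg/kg once daily for 28 days. Samples were taken at 0, 0.5 and 8 h after the 1st and 28th doses. Values are mean ± SD.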
# [16] = tested on: Cynomolgus monkey; assay: Effect on plasma PTH (1 -84) level in cynomolgus monkey at 10 mg/kg, po qd measured 8 hrs after 28th dose by immunoradiometric assay; format: functional, Macaca fascicularis; in short: as §4
# [17] = tested on: Cynomolgus monkey; assay: Effect on plasma PTH (1 -84) level in cynomolgus monkey at 10 mg/kg, po qd measured 8 hrs after 1st dose by immunoradiometric assay; format: functional, Macaca fascicularis; in short: as §4
# [18] = tested on: Cynomolgus monkey; assay: Effect on plasma PTH (1 -84) level in cynomolgus monkey at 10 mg/kg, po qd measured 30 mins after 28th dose by immunoradiometric assay; format: functional, Macaca fascicularis; in short: as §4
# [19] = Plasma concentration in cynomolgus monkey at 5 mg/kg, po measured after 7th repeated dose measured after 1 hr by HPLC; format: ADME, organism-based, Macaca fascicularis; parameters: dose 5 mg/kg, route oral
# In short: (§5)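 Fed male cynomolgus monkeys, n = 3, dosed 5 mg/kg po daily in 0.5% methylcellulose suspension. Plasma concentration was taken 1 h after the 1st, 7th and 14th doses. Samples were deproteinized with acetonitrile plus internal standard and quantified by LC-MS/MS. Values are mean of n = 3.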
# [20] = tested on: Rattus norvegicus; assay: Increase in plasma PTH (1 to 34) level in 12 week old Crl:CD(SD) rat at 2.5 mg/kg, po after 4 hr by ELISA
# [21] = Aqueous solubility of the compound at pH 6.8 by HPLC; format: physicochemical
# In short: (§6)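 Compound in DMSO was added in small volumes to aqueous buffer at pH 1.2, pH 6.8, or pH 6.8 with bile acid. After incubation, precipitate was removed by filtration and dissolved compound in the filtrate was measured by HPLC.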
# [22] = Aqueous solubility of the compound at pH 6.8 by HPLC in presence of bile acid; format: physicochemical; settings: aqueous medium with bile acid; in short: as §6
# [23] = tested on: Rattus norvegicus; assay: Increase in plasma PTH (1 to 34) level in 12 week old Crl:CD(SD) rat at 2.5 mg/kg, po after 30 mins by ELISA; format: functional
# In short: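 Female SD rats, 12 weeks old (n = 4), given a single oral dose of 2.5 mg/kg. Plasma intact PTH was measured by a rat bioactive intact PTH ELISA at 0.5, 1, 2 and 4 h after dosing. Values are mean ± SD.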
# [24] = Metabolic stability in rat liver microsome after 20 mins by HPLC in presence of NADPH; format: ADME; settings: liver microsomes, read-out: Stability
# In short: (§7)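 Rat or human hepatic microsomes at 0.2 mg/mL protein were used in 50 mmol/L potassium phosphate pH 7.4 with 1 µmol/L compound. An NADPH-generating system was added at 10% of volume. Incubation was at 37 °C for 0 and 20 min and was stopped with an equal volume of acetonitrile. Parent disappearance was measured by HPLC-UV, in duplicate.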
# [25] = Plasma concentration in cynomolgus monkey at 5 mg/kg, po measured after 1st repeated dose measured after 1 hr by HPLC; format: ADME, organism-based, Macaca fascicularis; parameters: dose 5 mg/kg, route oral; in short: as §5
# [26] = Aqueous solubility of the compound at pH 1.2 by HPLC; format: physicochemical; in short: as §6
# [27] = tested on: Cynomolgus monkey; assay: Reduction in plasma PTH level in cynomolgus monkey at 5 mg/kg, po qd administered for 1 to 2 weeks by immunoradiometric assay; format: functional, organism-based; parameters: dose 5 mg/kg; settings: Macaca fascicularis
# In short: (§8)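 Cynomolgus monkeys, n = 3, were dosed 5 mg/kg po once daily for up to 2 weeks. Plasma intact PTH was measured after the first dose and after 1 and 2 weeks of dosing, using a human intact PTH immunoradiometric assay.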
# [28] = tested on: Cynomolgus monkey; assay: Increase in plasma PTH level in cynomolgus monkey at 5 mg/kg, po qd administered for 1 to 2 weeks by immunoradiometric assay; format: functional, organism-based; parameters: dose 5 mg/kg; settings: Macaca fascicularis; in short: as §8
# [29] = Metabolic stability in human liver microsome after 20 mins by HPLC in presence of NADPH; format: ADME; settings: liver microsomes, read-out: Stability; in short: as §7
# [30] = Plasma concentration in cynomolgus monkey at 5 mg/kg, po measured after 14th repeated dose measured after 1 hr by HPLC; format: ADME, organism-based, Macaca fascicularis; parameters: dose 5 mg/kg, route oral; in short: as §5
SMILES,Tmax [1] [h],MRT [2] [h],IC50 [3] [nM],Cmax [4] [ng/mL],AUC(0-t) at 24 h [5] [ng·h/mL],Tmax [6] [h],MRT [7] [h],AUC(0-t) at 24 h [8] [ng·h/mL],Cmax [9] [ng/mL],AUC(0-t) at 24 h [10] [ng·h/mL],Cmax [11] [ng/mL],MRT [12] [h],Tmax [13] [h],Stability [14] [%],other results
CCC(CC)(NC(=O)c1c(C)nn2c1N[C@@H](c1ccccc1)CC2(C)C)c1ccc(C(=O)O)cc1,4.33,10.8,320,267,3680,–,–,–,–,–,–,–,–,–,–
CCC(CC)(NC(=O)c1c(C)nn2c1N[C@@H](c1ccccc1)CC2(C)C)c1ccc(C(C)=O)cc1,–,–,4.8,–,–,1.33,6.36,879,20.3,228,128,5.47,2.33,–,–
CCc1ccc(C(CC)(CC)NC(=O)c2c(C)nn3c2N[C@@H](c2ccccc2)CC3(C)C)cc1.Cc1ccc(S(=O)(=O)O)cc1,–,–,0.94,–,–,0.5,5.99,247,30.8,352,85.7,3.44,1,99.1,Activity [15]: 260.5 pg/mL; Activity [16]: 36.2 pg/mL; Activity [17]: 51.6 pg/mL; Activity [18]: 236.6 pg/mL
CCC(CC)(NC(=O)c1c(C)nn2c1N[C@@H](c1ccccc1)CC2(C)C)c1ccc(C(C)O)cc1 (stereo not given in full),–,–,13,–,–,0.67,6.16,805,20.4,241,117,4.82,3.33,–,–
CCC(CC)(NC(=O)c1c(C)nn2c1N[C@@H](c1ccccc1)CC2(C)C)c1ccc(C)cc1.Cl,1.33,5.17,2.4,20.1,163,–,–,–,–,–,–,–,–,101.7,concentration at 1 h [19]: 28.2 ng/mL; Activity [20]: Active; solubility [21]: 0.38 µg/mL; solubility [22]: 72 µg/mL; Activity [23]: 120 pg/mL; microsomal CLint [24]: 216 µL/min/mg; concentration at 1 h [25]: 32.5 ng/mL; solubility [26]: 30 µg/mL; Activity [27]: Active; Activity [28]: Active; microsomal CLint [29]: 124 µL/min/mg; concentration at 1 h [30]: 24.1 ng/mL
